≈ marks a conversion by molar mass, not a printed value. Calls of active or inactive are those of the source. The calls are words filed in the database; no cut-off is given here.
What was measured:
[1] = target: T1, Alpha-1A adrenergic receptor (Homo sapiens, UniProt P35348); assay: Intrinsic activity at recombinant human alpha1A adrenergic receptor expressed in HEK293 cells assessed as intercellular Ca mobilization by Fura-2AM dye-based fluorescence assay relative to norepinephrine; type: cell-based; settings: read-out: Intrinsic activity
T1 sequence (P35348 whole entry): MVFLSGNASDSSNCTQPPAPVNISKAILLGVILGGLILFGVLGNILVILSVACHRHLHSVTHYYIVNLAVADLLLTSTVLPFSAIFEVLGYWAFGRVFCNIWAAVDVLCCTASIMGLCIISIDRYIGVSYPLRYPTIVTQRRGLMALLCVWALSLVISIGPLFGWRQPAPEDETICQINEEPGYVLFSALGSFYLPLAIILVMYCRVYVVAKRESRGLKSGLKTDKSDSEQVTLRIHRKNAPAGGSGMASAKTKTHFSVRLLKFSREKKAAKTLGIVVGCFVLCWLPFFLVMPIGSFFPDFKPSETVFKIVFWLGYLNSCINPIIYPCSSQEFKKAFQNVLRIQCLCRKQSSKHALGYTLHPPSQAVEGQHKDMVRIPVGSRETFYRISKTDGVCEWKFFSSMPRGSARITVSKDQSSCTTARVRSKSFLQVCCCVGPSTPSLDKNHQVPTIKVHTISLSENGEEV

Homo sapiens = species: Homo sapiens; assay: Selectivity ratio of EC50 for recombinant human alpha1A adrenergic receptor to EC50 for recombinant human beta3 adrenergic receptor
[2] = Intrinsic clearance in human liver microsomes at 1 uM in presence of NADPH by LC-MS/MS analysis; type: ADME, microsome
Method in brief: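 Pooled mixed-gender human liver microsomes (0.5 mg/mL) in 100 mM potassium phosphate pH 7.4 with NADPH-regenerating mix plus UDP-GA, test compound 1 µM, 15 min at 37 °C. Acetonitrile stop, LC-MS/MS. k from the remaining fraction. CLint,u is scaled with 48.8 mg protein/g liver and 25.7 g liver/kg, and corrected by fu from equilibrium dialysis (1 µM, 0.5 mg/mL, 6 h, 37 °C).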

[3] = Intrinsic clearance in Sprague-Dawley rat liver microsomes at 0.5 uM in presence of NADPH by LC-MS/MS analysis; type: ADME, microsome
Method in brief: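 Pooled male Sprague-Dawley rat liver microsomes (0.5 mg/mL final) in 100 mM Tris-HCl pH 7.4 with NADPH-regenerating mix plus UDP-GA, test compound 0.5 µM, 20 min at 37 °C. Acetonitrile stop, LC-MS/MS. CLint,u is scaled with 44.8 mg protein/g liver and 40.0 g liver/kg, and corrected by fu from ultracentrifugation (160,000g, 16 h, 37 °C).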

[4] = Solubility of the compound at pH 1.2 buffer solution after 18 hrs by HPLC analysis; type: physicochemical
[5] = Solubility of the compound at pH 6.8 buffer solution after 18 hrs by HPLC analysis; type: physicochemical
[6] = Cmax in Sprague-Dawley rat at 5 mg/kg, po by LC-MS/MS analysis; type: ADME, organism-based; parameters: dose 5 mg/kg, route oral; settings: in vivo
Method in brief: (§1)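 Male Sprague-Dawley rats (n = 2 or 3) dosed orally at 5 mg/kg in saline or water (5 mL/kg). Blood taken from the subclavian vein at 0.5, 1, 2, 4, 6 and 8 h; plasma separated by centrifugation, stored at -20 °C, and drug levels measured by LC-MS/MS. Values are mean ± SD (n = 3) or the average of two experiments.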

[7] = AUC in Sprague-Dawley rat at 5 mg/kg, po by LC-MS/MS analysis; type: ADME, organism-based; settings: in vivo; method in brief: as §1
[8] = Membrane permeability in MDCK cells at 50 uM after 60 mins by LC-MS/MS analysis; type: ADME, cell-based, Canis lupus familiaris; settings: dog, read-out: permeability
[9] = target: T2, Beta-3 adrenergic receptor (Homo sapiens, UniProt P13945); assay: Agonist activity at recombinant human beta3 adrenergic receptor expressed in CHO cells assessed as accumulation of cyclic AMP after 30 mins; type: cell-based
Target sequence in this assay (P13945 whole entry): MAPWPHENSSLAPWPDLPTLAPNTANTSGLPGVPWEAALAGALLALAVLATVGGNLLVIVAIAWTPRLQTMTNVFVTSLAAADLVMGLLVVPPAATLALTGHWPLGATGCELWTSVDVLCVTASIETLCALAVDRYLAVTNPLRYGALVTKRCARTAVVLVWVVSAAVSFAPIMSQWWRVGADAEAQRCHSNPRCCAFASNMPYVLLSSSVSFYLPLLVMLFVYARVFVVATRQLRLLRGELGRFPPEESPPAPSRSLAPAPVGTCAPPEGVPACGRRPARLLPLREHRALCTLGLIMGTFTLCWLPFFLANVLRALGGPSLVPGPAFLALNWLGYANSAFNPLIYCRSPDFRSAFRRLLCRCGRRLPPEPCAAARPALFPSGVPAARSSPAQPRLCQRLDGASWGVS

[10] = target: T2, Beta-3 adrenergic receptor; assay: Intrinsic activity at recombinant human beta3 adrenergic receptor expressed in CHO cells assessed as accumulation of cyclic AMP after 30 mins relative to isoproterenol; type: cell-based
Target sequence in this assay (P13945 whole entry, looked up): as the sequence (P13945 whole entry) above

[11] = target: T1, Alpha-1A adrenergic receptor; assay: Agonist activity at recombinant human alpha1A adrenergic receptor expressed in HEK293 cells assessed as intercellular Ca mobilization by Fura-2AM dye-based fluorescence assay; type: cell-based
[12] = Half life in Sprague-Dawley rat at 5 mg/kg, po by LC-MS/MS analysis; type: ADME, organism-based; settings: in vivo; method in brief: as §1
[13] = target: T3, Beta-1 adrenergic receptor (Homo sapiens, UniProt P08588); assay: Intrinsic activity at recombinant human beta1 adrenergic receptor assessed as accumulation of cyclic AMP after 30 mins relative to isoproterenol; settings: 0.5 h
[14] = target: T4, Beta-2 adrenergic receptor (Homo sapiens, UniProt P07550); assay: Intrinsic activity at recombinant human beta2 adrenergic receptor assessed as accumulation of cyclic AMP after 30 mins relative to isoproterenol
[15] = target: Adrenoceptor beta 3 (Callithrix jacchus) (UniProt F6XZF4); assay: Agonist activity at beta3 adrenergic receptor in marmoset urinary bladder smooth muscle strips assessed as induction of KCl-precontracted muscle relaxation treated every 20 mins
CYP2D6 = CYP2D6 (Homo sapiens, UniProt P10635); assay: Inhibition of CYP2D6 (unknown origin) at 10 uM relative to control; type: ADME
Rattus norvegicus [16] = assay: Cardiotoxicity in Sprague-Dawley rat assessed as increase in heart beat rate at 3 mg/kg, iv after 30 mins (reference value: 1.8 +/- 0.9%); type: toxicity, organism-based; settings: in vivo, 0.5 h
Rattus norvegicus [17] = assay: Cardiotoxicity in Sprague-Dawley rat assessed as increase in mean blood pressure at 3 mg/kg, iv after 30 mins (reference value: 1 +/- 0.5%); type: toxicity, organism-based; settings: in vivo, 0.5 h
Rattus norvegicus [18] = assay: Cardiotoxicity in Sprague-Dawley rat assessed as decrease in mean blood pressure at 3 mg/kg, iv after 30 mins (reference value: 5.4 +/- 1.9%); type: toxicity, organism-based; parameters: scale not given: the % may be the effect or the level left; settings: in vivo, 0.5 h
[19] = target: T3, Beta-1 adrenergic receptor; assay: Agonist activity at recombinant human beta1 adrenergic receptor expressed in CHO cells assessed as accumulation of cyclic AMP after 30 mins; type: cell-based
[20] = target: T4, Beta-2 adrenergic receptor; assay: Agonist activity at recombinant human beta2 adrenergic receptor expressed in CHO cells assessed as accumulation of cyclic AMP after 30 mins; type: cell-based

T3 sequence (P08588 whole entry): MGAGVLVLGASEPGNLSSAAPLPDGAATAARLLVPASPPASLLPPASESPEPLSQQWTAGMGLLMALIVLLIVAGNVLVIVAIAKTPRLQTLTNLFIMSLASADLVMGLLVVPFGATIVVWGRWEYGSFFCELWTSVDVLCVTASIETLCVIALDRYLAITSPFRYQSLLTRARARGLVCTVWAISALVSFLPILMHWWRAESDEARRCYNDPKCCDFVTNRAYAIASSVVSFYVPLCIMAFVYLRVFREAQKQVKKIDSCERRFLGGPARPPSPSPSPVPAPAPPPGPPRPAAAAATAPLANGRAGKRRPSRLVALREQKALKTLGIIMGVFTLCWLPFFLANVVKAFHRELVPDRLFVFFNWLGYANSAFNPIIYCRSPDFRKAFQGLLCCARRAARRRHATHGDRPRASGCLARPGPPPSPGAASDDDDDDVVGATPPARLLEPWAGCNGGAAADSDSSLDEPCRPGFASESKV
T4 sequence (P07550 whole entry): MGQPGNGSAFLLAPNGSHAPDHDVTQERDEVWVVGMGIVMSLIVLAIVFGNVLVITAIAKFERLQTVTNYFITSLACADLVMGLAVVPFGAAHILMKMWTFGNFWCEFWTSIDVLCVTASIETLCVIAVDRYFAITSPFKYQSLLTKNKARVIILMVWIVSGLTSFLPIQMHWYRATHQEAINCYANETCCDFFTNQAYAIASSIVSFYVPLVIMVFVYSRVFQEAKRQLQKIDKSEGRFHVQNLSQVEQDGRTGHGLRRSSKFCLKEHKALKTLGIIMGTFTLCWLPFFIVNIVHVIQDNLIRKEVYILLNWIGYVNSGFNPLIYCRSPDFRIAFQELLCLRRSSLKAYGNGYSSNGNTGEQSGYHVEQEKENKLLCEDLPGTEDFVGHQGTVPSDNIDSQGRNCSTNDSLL
Sequence of CYP2D6 (P10635 whole entry): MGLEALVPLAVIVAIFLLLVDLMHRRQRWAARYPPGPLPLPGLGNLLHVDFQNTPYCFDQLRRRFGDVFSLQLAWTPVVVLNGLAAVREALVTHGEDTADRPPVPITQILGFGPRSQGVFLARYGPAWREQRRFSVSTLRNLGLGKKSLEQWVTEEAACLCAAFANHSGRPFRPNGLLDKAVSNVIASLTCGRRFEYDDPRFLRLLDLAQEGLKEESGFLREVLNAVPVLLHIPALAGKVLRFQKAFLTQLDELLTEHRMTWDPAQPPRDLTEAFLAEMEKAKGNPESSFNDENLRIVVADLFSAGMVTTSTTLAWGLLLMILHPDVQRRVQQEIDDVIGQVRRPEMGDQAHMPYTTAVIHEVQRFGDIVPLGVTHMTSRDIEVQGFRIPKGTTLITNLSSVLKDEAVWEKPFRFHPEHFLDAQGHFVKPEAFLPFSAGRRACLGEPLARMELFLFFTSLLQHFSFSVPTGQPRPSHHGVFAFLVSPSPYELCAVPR
Sequence of Adrenoceptor beta 3 (Callithrix jacchus) (F6XZF4 as listed by the source): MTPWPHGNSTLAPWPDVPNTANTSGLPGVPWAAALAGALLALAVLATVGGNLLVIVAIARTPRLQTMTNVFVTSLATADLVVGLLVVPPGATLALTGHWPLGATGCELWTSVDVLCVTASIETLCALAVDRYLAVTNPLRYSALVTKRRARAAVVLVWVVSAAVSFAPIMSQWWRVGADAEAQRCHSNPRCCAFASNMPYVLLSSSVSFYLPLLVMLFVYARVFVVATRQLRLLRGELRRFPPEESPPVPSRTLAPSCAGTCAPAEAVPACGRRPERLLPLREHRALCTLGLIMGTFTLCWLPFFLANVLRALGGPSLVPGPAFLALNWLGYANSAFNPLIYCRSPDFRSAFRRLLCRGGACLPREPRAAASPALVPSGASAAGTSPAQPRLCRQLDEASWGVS

Emax [1]	Ratio EC50 (Homo sapiens)	CLint scaled at 1 µM [2]	CLint scaled at 0.5 µM [3]	EC50 [9]	Intrinsic activity [10]	EC50 [11]	Structure (SMILES)	also measured
71%	10	< 10 mL/min/kg	103 mL/min/kg				Cc1n[nH]c2cc(OCCNC[C@H](O)c3cccc(NS(C)(=O)=O)c3)ccc12	solubility at 18 h [4]: 285 µM (≈ 115 µg/mL); solubility at 18 h [5]: 273 µM (≈ 110 µg/mL); Cmax [6]: 107 ng/mL; AUC [7]: 542 ng·h/mL; Papp at 1 h, 50 µM [8]: 2.4 ×10⁻⁶ cm/s
4%	> 151	463 mL/min/kg	641 mL/min/kg				CS(=O)(=O)Nc1cccc([C@@H](O)CNCCOc2ccc3c(C4CCC4)n[nH]c3c2)c1	
84%	25			6.5 nM	79%	163 nM	CCCS(=O)(=O)Nc1cccc([C@@H](O)CNCCOc2ccc3c(C)n[nH]c3c2)c1	
9.1%	> 769	193 mL/min/kg	211 mL/min/kg				CC(C)c1n[nH]c2cc(OCCNC[C@H](O)c3cccc(NS(C)(=O)=O)c3)ccc12	solubility at 18 h [4]: 295 µM (≈ 128 µg/mL); solubility at 18 h [5]: 267 µM (≈ 115 µg/mL); Cmax [6]: 45.2 ng/mL; AUC [7]: 200 ng·h/mL; half-life [12]: 1.62 h; Papp at 1 h, 50 µM [8]: 4.1 ×10⁻⁶ cm/s; Intrinsic activity [13]: 11.9%; Emax at 0.5 h [14]: 5.6%
31%	61	42 mL/min/kg	113 mL/min/kg				CCc1n[nH]c2cc(OCCNC[C@H](O)c3cccc(NS(C)(=O)=O)c3)ccc12	

The remaining lines, values behind:

Structure (SMILES)	Emax [1]	Ratio EC50 (Homo sapiens)	CLint scaled at 1 µM [2]	CLint scaled at 0.5 µM [3]	EC50 [9]	Intrinsic activity [10]	EC50 [11]	also measured
Cc1n[nH]c2cc(OCCNC[C@H](O)c3cccc(NS(=O)(=O)C(C)C)c3)ccc12	27%	25			70 nM	90%	1760 nM	
Cc1n[nH]c2cc(OCCNC[C@H](O)c3cccc(NS(=O)(=O)C4CC4)c3)ccc12	26%	29			43 nM	72%	1250 nM	
CC(C)NCC(O)c1ccc(O)c(O)c1 (configuration not stated)								Activity [15]: Active
Cc1n[nH]c2cc(OCCNC[C@H](O)c3cccc(NS(=O)(=O)C4CCCC4)c3)ccc12	0%	> 32			309 nM	58%	> 10000 nM	
Nc1nc(CC(=O)Nc2ccc(CCNC[C@H](O)c3ccccc3)cc2)cs1 [MIRABEGRON]								inhibition at 10 µM (CYP2D6): 87%; Activity (Rattus norvegicus [16]): 10%; Activity (Rattus norvegicus [17]): 3.5%; Activity (Rattus norvegicus [18]): 38.3%
Cc1n[nH]c2cc(OCCNC[C@H](O)c3cccc(NS(=O)(=O)c4ccccc4)c3)ccc12	0%	> 2560	464 mL/min/kg		3.9 nM	85%	> 10000 nM	solubility at 18 h [4]: 300 µM (≈ 140 µg/mL); solubility at 18 h [5]: 229 µM (≈ 107 µg/mL); Papp at 1 h, 50 µM [8]: 5.1 ×10⁻⁶ cm/s; EC50 [19]: > 10000 nM; EC50 [20]: > 10000 nM; Intrinsic activity [13]: 10%; Emax at 0.5 h [14]: 0%
